# Source: PubChem
# Hits are enriched below; roughly 1.4% of the tested compounds scored in any of these assays.
# PLCb3 inh = blocks human PLC-beta3 enzyme activity; Q01970; inhibition, % at 12.2 µM; Purified PLC-beta3, fluorogenic substrate, fluorescence; 0.18% of 370,000 active; AID 720704;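 also: 0% = median of compound wells on plate and 100% = full blocker control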
# PLCg1 inh = inhibitors of human phospholipase C gamma1; P19174; purified PLC-gamma1, fluorogenic substrate, fluorescence; inhibition, % at 12.2 µM; 0.84% of 370,000 active; AID 720700; in the data active = inhibition above about 9.5%
# DDE Tn7 FP inh = inhibitors of Tn7 peptide binding to human fibrin DD(E) | P02675 | FP displacement of FITC-Tn7 peptide from fibrin DD(E); 0% = median of compound wells per plate | inhibition, % at 8.3 µM | 0.13% of 370,000 active | AID 720508;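 active = inhibition above the mean of compounds falling within the control limits plus 3 SD of them, cut at about 14% in these data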;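 also: 0% = plate median of compound wells and 100% = 10 µM Aha-Tn7 peptide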
# Target sequence (P02675 whole entry, looked up): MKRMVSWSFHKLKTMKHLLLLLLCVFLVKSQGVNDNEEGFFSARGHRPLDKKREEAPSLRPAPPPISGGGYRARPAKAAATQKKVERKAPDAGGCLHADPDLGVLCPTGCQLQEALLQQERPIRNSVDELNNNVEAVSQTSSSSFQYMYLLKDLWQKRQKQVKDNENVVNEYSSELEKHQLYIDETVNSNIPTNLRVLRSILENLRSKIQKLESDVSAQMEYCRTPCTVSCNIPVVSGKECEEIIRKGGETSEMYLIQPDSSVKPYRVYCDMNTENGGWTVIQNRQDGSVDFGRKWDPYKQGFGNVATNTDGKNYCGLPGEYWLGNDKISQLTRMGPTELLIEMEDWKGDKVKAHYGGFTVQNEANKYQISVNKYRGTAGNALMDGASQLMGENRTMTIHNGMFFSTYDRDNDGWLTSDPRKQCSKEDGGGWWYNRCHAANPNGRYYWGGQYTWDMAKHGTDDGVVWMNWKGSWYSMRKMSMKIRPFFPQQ
#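 assay system = human clot-derived fibrin DD(E) complex | quantity = Fibrin-DD(E) at 2 µM final | timing = 10 min preincubation, 3 h with tracer, room temperature | signal = fluorescence polarization | measure = percent inhibition | benchmarks = high control wells with 10 µM unlabelled Aha-Tn7 peptide (full inhibition) | replicates = singlicate testing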
# Tn6 DDE FP = DD(E)-Tn6 binding inhibition, primary FP screen. P02675. Fibrin DD(E) TRITC-Tn6 fluorescence polarization displacement. inhibition, % at 8.3 µM. 0.21% of 370,000 active. AID 720509;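 active = inhibition above a per-campaign cutoff: mean of compounds within control limits plus 3 SD, cut at about 15% in these data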;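 also: 0% = median of all compound wells on the plate and 100% = blocking peptide control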
# DNA FID counter = fluorescent intercalator displacement, NS3 helicase counter-screen; DNA fluorescent intercalator displacement, fluorescence; inhibition, % at 7.9 µM; 0.17% of 290,000 active; AID 1845; in the data active = inhibition above about 37%;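 also: 0% = vehicle and 100% = reference compound; higher means more ethidium bromide displaced from hairpin DNA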
# PLCgamma1 ctr = inhibits human PLC-gamma1 in PLC-beta3 counter-screen. purified PLC-gamma1, fluorogenic substrate, fluorescence. inhibition, % at 12.3 µM. 3.1% of 3,300 active. shares compounds with PLCg1 inh; in the data active = inhibition above about 9.5%
# PLCb3 confirm = human PLC-beta3 inhibition, confirmation | shares compounds with PLCg1 inh | purified PLC-beta3, fluorogenic substrate fluorescence | inhibition, % at 12.3 µM | 1% of 3,300 active | AID 743261
# * = called active by the depositor; x = no result given. Rule as the data show it, unless noted: active = inhibition above about 11%; inactive = the rest.
SMILES,PLCb3 inh,PLCg1 inh,DDE Tn7 FP inh,Tn6 DDE FP,DNA FID counter,PLCgamma1 ctr,PLCb3 confirm
COc1cccc(NC(=O)CSc2nnc(Cc3ccc(C)cc3)c(=O)n2N)c1,-2,0,-4,7,x,x,x
COc1ccc(-c2ccc(C(=O)Nc3ccccc3)c3occc23)c(C)c1,-8,-6,2,-7,x,x,x
CC1(C(=O)NC2CCCCCCC2)CCC(=O)N1Cc1cccnc1 (configuration not stated),4,13*,-8,-1,-6,0,-2
Cc1csc(Sc2ccc(C(=O)OCC(=O)Nc3ccc(F)cc3[N+](=O)[O-])cc2[N+](=O)[O-])n1,1,1,5,1,-6,x,x
CCOC(=O)COc1nc2ccc(Br)cc2c(-c2ccccc2)c1C(C)=O,-3,9.8*,-9,-7,-36,-5,-4
CC1OC1c1ccc(-c2ccc(C3OC3C)cc2)cc1 (configuration not stated),-3,2,2,1,x,x,x
CCCCCCN1CCN(C2CN(Cc3cn(Cc4ccc(C)cc4)nn3)S(=O)(=O)C2)CC1 (configuration not stated),7,15*,2,2,x,-11,-4
CCOC(=O)C1=C(CC)Nc2ccccc2N=C1NC(=O)Cn1cnc2ccccc2c1=O,8,9.5*,-7,8,5,-7,-3
CCc1ccc(NS(=O)(=O)c2ccc3c(c2)CCN3C(=O)CCC(=O)O)cc1,0,10*,-11,1,-36,-6,-5
Cc1ccc(-c2[nH]c(-c3ccccc3)nc2SCC(=O)NCC2CCCO2)cc1 (configuration not stated),-5,-3,6,1,-21,x,x
Cc1ccc(-n2c(CNc3ccc(F)cc3)nnc2SCC(=O)NCc2ccco2)cc1,-2,-3,4,0,-36,x,x
CC(C)(C)c1ccc(/C=N/NC(=S)NC2CCCCC2)cc1,6,11*,-3,2,-22,1,-4
CCCC(O)(c1ccc(OC)cc1)C(CN1CCOCC1)c1ccc(Cl)cc1 (configuration not stated),1,11*,1,-13,-17,-1,4
COc1ccc(C2SCC(=O)N2c2nc3ccccc3s2)cc1 (configuration not stated),2,5,-9,-2,-4,x,x
COc1cccc(Nc2nc(C(N)Cc3ccc(Cl)cc3)cs2)n1 (configuration not stated),2,9.5*,-9,0,x,-3,-2
O=C(Nc1cccnc1)c1ccc([N+](=O)[O-])o1,-6,2,-6,1,-6,x,x
CCN(CC)C(=O)Cn1c(=O)n(C)c2ccccc21,3,0,0,6,-3,x,x
COc1ccc(-c2cc(CNC(=O)CN3CCN(C)CC3)on2)cc1,-369,9.5*,-7,-4,12,-7,-2
Cc1ccc(NC(=O)COC(=O)CC2CC3CCC2C3)cc1S(=O)(=O)N1CCOCC1 (configuration not stated),-2,11*,4,-4,x,-6,-4
CC1CCC(NC(=O)C(NS(=O)(=O)c2cccc3nsnc23)C(C)C)CC1 (configuration not stated),-3,11*,0,-2,-17,3,2
COc1cc(OC)c(C2CC(=O)N3CN(C)CSC3=C2C#N)cc1OC (configuration not stated),-19,-8,9,-2,-15,x,x
COC(=O)C[C@@H]1CC[C@@H]2[C@H](COc3ccc(NC(=O)c4ccc5c(c4)OCO5)cc3C(=O)N2C)O1,0,-2,4,6,x,x,x
Cc1ccc(/C=C2/C(=O)c3ccc(C(=O)O)cc3C2=O)o1,-5,19*,-3,-6,-4,-3,-13
COc1cc(OC)cc(C(=O)Nc2cccc3ccccc23)c1,-7,2,-7,-3,-10,x,x
C[C@H]1CN(S(=O)(=O)C(C)(C)C)[C@H](CCO)/C1=C\c1ccccc1,-1,1,8,2,x,x,x
Cc1ccc(S(=O)(=O)N2CCN(C(=O)Cn3nc(C)c([N+](=O)[O-])c3C)CC2)c(C)c1,-8,10*,-6,-11,-33,0,2
